One may read the Cmax as the peak of the concentration-time curve. What is called inhibition is the relative decrease from the control value, in per cent.

The record followed here is ChEMBL document CHEMBL5500386, “Design, synthesis and bioactivity evaluation of 4-hydroxycoumarin derivatives as potential anti-inflammatory agents against acute lung injury and colitis” (Eur J Med Chem, 2024).

A short description of series [1]: Cmax in male Sprague-Dawley rat at 10 mg/kg, po measured upto 24 hrs by triple quadrupole mass spectrometric analysis. Format: ADME, organism-based. The conditions noted are these: in vivo.
The nature of series [2]: Acute toxicity in male ICR mouse assessed as histopathological changes in lung at 500 to 1000 mg/kg, po administered daily for 10 days by H and E staining based analysis. Format: organism-based. Conditions: in vivo, 240 h, dose 500-1000 mg/kg, time 10 day. The procedure, abridged:
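Male ICR mice (8 weeks, 30 g ± 2 g), acclimatised 1 week, randomised into 1000 mg/kg, 500 mg/kg and untreated control groups (n = 24 total). Dosed by daily gavage, compound dissolved in 0.5 % DMSO then added to normal saline. Body weight and behaviour recorded daily. Euthanised after 10 days; heart, liver, spleen, lung and kidney examined by H&E staining.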

A further series relates to Mus musculus. As to the kind of experiment: Protection against LPS-induced C57BL/6 mouse model of acute lung injury assessed as reduction in protein level in BALF at 20 mg/kg, po administered 3 times for every 12 hrs followed by LPS stimulation at 5 mg/kg and measured after 6 hrs. The conditions noted are these: time 30.0 hrs. Format: functional, organism-based. The procedure, abridged:
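C57BL/6 mice, 6 per group. Gavaged at 20 mg/kg three times at 12 h intervals; controls received saline, and dexamethasone 20 mg/kg served as reference. After the last dose, LPS 5 mg/kg given intratracheally. At 6 h, blood collected for serum IL-6 by ELISA. Left lung lavaged with 3 × 200 μL saline, and BALF assayed for IL-6, total protein and neutrophil count. Mean ± SEM, n = 6.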

Series [3] relates to TGF-beta-activated kinase 1 (MAP3K7). As to the kind of experiment: Inhibition of TAK1 (unknown origin) at 10 uM relative to control. Conditions: Homo sapiens.
A further series relates to J774.A1. Briefly: Antiinflammatory activity in LPS-induced mouse J774.a1 cells assessed as inhibition of IL-6 production by measuring fold change at 10 uM pretreated for 2 hrs followed by LPS stimulation and measured after 30 mins by ELISA relative to 4-hydroxycoumarin. Conditions: time 2.5 hrs. Format: functional. (In an ELISA, binding on a coated surface is turned into a signal by an enzyme label.)

The source made the active and inactive calls. The rule behind the calls is not given here.

`CC(=O)N1CCN(CCOc2cc(=O)oc3ccccc23)CC1` returned a Cmax in series [1] of 1010 ng/mL. The Activity result in series [2] is given as “Non-Toxic”. Further, in the series on Mus musculus, the outcome was Active. Further, the inhibition in series [3] turned out to be 1.05%. Moreover, the “fold change (FC)” value in the series with J774.A1 was determined as 3.
